{"source": "ChEMBL document CHEMBL4371041", "about": "“Synthesis and evaluation of thieno[3,2-d]pyrimidine derivatives as novel FMS inhibitors” (Bioorg Med Chem Lett, 2019)", "key": {"[1]": {"test": "Tmax in CD-1 mouse at 10 mg/kg, po", "format": "ADME, organism-based", "details": "in vivo"}, "[2]": {"test": "Cmax in CD-1 mouse at 10 mg/kg, po", "format": "ADME, organism-based", "design": "dose 10 mg/kg, route oral", "details": "in vivo"}, "Cytochrome P450 3A4": {"molecular_target": "Cytochrome P450 3A4 (Homo sapiens, UniProt P08684)", "sequence (P08684 whole entry)": "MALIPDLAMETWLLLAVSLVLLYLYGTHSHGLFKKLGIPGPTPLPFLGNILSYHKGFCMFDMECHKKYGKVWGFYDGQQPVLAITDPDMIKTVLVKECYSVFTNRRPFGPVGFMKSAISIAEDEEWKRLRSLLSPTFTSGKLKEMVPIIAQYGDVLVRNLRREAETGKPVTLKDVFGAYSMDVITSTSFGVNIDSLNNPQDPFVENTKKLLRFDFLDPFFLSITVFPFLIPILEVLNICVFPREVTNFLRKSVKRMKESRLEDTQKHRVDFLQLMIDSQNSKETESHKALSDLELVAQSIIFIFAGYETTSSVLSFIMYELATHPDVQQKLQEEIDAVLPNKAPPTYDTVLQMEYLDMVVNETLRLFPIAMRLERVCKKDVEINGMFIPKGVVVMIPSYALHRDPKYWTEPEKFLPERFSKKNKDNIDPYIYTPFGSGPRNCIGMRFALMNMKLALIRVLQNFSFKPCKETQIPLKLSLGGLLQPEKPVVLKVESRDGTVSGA", "test": "Inhibition of CYP3A4 in human liver microsomes by LC-MS/MS analysis", "format": "ADME", "outline": "(§1)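 Reversible CYP inhibition measured in human liver microsomes; metabolite formation quantified by LC/MS/MS.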"}, "[3]": {"molecular_target": "T1, Maternal embryonic leucine zipper kinase (Homo sapiens, UniProt Q14680)", "test": "Inhibition of recombinant human N-terminal GST-tagged MELK (1 to 340 residues) expressed in baculovirus infected Sf21 insect cells at 1 uM using KKLNRTLSFAEPG as substrate in presence of [gamma-33P]-ATP or [gamma-32P]-ATP relative to control"}, "MDA-MB-231 [4]": {"test_system": "MDA-MB-231", "test": "Growth inhibition of human MDA-MB-231 cells at 5 uM after 24 hrs by MTS assay relative to control", "format": "functional", "details": "MDA-MB-231, 24 h, read-out: GI"}, "NFS-60": {"test_system": "NFS-60", "test": "Growth inhibition of mouse NFS60 cells after 72 hrs by CellTiter96 AQueous one solution cell proliferation assay", "format": "functional", "details": "NFS-60, 72 h"}, "[5]": {"test": "Oral bioavailability in CD-1 mouse at 10 mg/kg", "format": "ADME, organism-based", "details": "in vivo"}, "[6]": {"test": "Half life in CD-1 mouse at 3 mg/kg, iv", "format": "ADME, organism-based", "details": "in vivo"}, "[7]": {"molecular_target": "Macrophage colony-stimulating factor 1 receptor (Homo sapiens, UniProt P07333)", "test": "[…] at recombinant human N-terminal His6-tagged FMS (538 to end residues) expressed in baculovirus infected Sf21 insect cells using IGF-R1tide as substrate in presence of [gamma-33P]-ATP or [gamma-32P]-ATP"}, "Cytochrome P450 1A2": {"molecular_target": "Cytochrome P450 1A2 (Homo sapiens, UniProt P05177)", "test": "Inhibition of CYP1A2 in human liver microsomes by LC-MS/MS analysis", "format": "ADME", "outline": "as §1"}, "[8]": {"molecular_target": "T1, Maternal embryonic leucine zipper kinase", "test": "Inhibition of recombinant human N-terminal GST-tagged MELK (1 to 340 residues) expressed in baculovirus infected Sf21 insect cells using KKLNRTLSFAEPG as substrate in presence of [gamma-33P]-ATP or [gamma-32P]-ATP", "outline": "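Kinase panel of twenty-eight enzymes; IC50 values determined with ATP at the respective Km of each kinase.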"}, "MDA-MB-231 [9]": {"test_system": "MDA-MB-231", "test": "Antiinvasive activity against human MDA-MB-231 cells at 1 uM after 72 hrs by luciferase reporter-based matrigel-coated transwell assay relative to control", "format": "functional", "outline": "(§2)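 Invasion of luciferase-expressing MDA-MB-231 cells assessed in a system including RAW264.7 mouse macrophages, across a dose range including 1 μM; invasion read by luciferase signal relative to untreated control.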"}, "[10]": {"test": "Cmax in CD-1 mouse at 3 mg/kg, iv", "format": "ADME, organism-based", "design": "dose 3 mg/kg, route intravenous", "details": "in vivo"}, "MDA-MB-231 [11]": {"test_system": "MDA-MB-231", "test": "Antiinvasive activity against human MDA-MB-231 cells after 72 hrs by luciferase reporter-based matrigel-coated transwell assay", "format": "functional, cell-based", "outline": "as §2"}, "[12]": {"test": "Clearance in CD-1 mouse at 10 mg/kg, po", "format": "ADME, organism-based", "details": "in vivo"}, "[13]": {"molecular_target": "Proto-oncogene tyrosine-protein kinase Src (Homo sapiens) (UniProt P12931)", "sequence (P12931 2-536 limits assumed)": "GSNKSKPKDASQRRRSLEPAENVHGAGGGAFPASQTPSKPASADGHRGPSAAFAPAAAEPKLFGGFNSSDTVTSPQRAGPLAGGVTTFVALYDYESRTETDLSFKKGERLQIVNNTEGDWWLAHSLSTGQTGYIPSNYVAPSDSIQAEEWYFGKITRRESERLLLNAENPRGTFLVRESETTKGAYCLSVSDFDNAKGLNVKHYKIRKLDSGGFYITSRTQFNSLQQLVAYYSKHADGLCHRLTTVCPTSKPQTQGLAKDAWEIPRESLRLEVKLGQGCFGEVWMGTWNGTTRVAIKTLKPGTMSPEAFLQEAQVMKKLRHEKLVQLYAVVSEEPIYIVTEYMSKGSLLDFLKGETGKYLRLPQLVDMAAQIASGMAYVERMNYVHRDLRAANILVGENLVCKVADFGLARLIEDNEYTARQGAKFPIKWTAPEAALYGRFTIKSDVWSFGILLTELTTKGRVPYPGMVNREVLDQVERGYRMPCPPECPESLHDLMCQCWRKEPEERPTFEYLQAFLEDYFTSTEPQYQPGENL", "test": "Inhibition of recombinant human N-terminal His6-tagged Src (1 to 530 residues) expressed in baculovirus infected Sf21 insect cells at 1 uM in presence of [gamma-33P]-ATP or [gamma-32P]-ATP relative to control"}, "[14]": {"test": "Volume of distribution in CD-1 mouse at 10 mg/kg, po", "format": "ADME, organism-based", "details": "in vivo"}, "[15]": {"molecular_target": "Insulin-like growth factor 1 receptor (Homo sapiens) (UniProt P08069)", "test": "Inhibition of Mg/ATP-autoactivated recombinant human N-terminal His6-tagged IGFR1 (959 to end residues) expressed in baculovirus infected Sf21 insect cells at 1 uM in presence of [gamma-33P]-ATP or [gamma-32P]-ATP relative to control"}, "[16]": {"test": "Volume of distribution in CD-1 mouse at 3 mg/kg, iv", "format": "ADME, organism-based", "details": "in vivo"}, "[17]": {"molecular_target": "Aurora kinase B/Inner centromere protein (Homo sapiens) (UniProt Q96GD4+Q9NQS7)", "test": "Inhibition of recombinant human full length C-terminal His6-tagged Aurora B/N-terminal GST-tagged INCENP (821 to end residues) expressed in baculovirus infected Sf21 insect cells at 1 uM in presence of [gamma-33P]-ATP or [gamma-32P]-ATP relative to control"}, "[18]": {"molecular_target": "Glycogen synthase kinase-3 alpha (Homo sapiens) (UniProt P49840)", "sequence (P49840 2-483 limits assumed)": "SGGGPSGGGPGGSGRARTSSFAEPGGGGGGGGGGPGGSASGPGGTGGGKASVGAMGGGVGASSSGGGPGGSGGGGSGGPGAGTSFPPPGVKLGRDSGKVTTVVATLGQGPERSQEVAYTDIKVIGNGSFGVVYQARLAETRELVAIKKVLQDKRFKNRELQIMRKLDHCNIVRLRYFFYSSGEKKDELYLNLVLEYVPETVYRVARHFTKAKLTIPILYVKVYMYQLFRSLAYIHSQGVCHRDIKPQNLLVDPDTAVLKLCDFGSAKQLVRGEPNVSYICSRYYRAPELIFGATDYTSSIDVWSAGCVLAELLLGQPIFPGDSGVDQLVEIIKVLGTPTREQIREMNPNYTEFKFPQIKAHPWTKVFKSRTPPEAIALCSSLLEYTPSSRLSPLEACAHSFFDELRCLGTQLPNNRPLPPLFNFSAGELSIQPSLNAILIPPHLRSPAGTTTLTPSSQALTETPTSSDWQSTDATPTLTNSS", "test": "Inhibition of recombinant human N-terminal His6-tagged GSK3alpha (2 to end residues) expressed in baculovirus infected Sf21 insect cells at 1 uM using GSK3 substrate in presence of [gamma-33P]-ATP or [gamma-32P]-ATP relative to control"}, "[19]": {"molecular_target": "Vascular endothelial growth factor receptor 2 (Homo sapiens, UniProt P35968)", "sequence (P35968 whole entry)": "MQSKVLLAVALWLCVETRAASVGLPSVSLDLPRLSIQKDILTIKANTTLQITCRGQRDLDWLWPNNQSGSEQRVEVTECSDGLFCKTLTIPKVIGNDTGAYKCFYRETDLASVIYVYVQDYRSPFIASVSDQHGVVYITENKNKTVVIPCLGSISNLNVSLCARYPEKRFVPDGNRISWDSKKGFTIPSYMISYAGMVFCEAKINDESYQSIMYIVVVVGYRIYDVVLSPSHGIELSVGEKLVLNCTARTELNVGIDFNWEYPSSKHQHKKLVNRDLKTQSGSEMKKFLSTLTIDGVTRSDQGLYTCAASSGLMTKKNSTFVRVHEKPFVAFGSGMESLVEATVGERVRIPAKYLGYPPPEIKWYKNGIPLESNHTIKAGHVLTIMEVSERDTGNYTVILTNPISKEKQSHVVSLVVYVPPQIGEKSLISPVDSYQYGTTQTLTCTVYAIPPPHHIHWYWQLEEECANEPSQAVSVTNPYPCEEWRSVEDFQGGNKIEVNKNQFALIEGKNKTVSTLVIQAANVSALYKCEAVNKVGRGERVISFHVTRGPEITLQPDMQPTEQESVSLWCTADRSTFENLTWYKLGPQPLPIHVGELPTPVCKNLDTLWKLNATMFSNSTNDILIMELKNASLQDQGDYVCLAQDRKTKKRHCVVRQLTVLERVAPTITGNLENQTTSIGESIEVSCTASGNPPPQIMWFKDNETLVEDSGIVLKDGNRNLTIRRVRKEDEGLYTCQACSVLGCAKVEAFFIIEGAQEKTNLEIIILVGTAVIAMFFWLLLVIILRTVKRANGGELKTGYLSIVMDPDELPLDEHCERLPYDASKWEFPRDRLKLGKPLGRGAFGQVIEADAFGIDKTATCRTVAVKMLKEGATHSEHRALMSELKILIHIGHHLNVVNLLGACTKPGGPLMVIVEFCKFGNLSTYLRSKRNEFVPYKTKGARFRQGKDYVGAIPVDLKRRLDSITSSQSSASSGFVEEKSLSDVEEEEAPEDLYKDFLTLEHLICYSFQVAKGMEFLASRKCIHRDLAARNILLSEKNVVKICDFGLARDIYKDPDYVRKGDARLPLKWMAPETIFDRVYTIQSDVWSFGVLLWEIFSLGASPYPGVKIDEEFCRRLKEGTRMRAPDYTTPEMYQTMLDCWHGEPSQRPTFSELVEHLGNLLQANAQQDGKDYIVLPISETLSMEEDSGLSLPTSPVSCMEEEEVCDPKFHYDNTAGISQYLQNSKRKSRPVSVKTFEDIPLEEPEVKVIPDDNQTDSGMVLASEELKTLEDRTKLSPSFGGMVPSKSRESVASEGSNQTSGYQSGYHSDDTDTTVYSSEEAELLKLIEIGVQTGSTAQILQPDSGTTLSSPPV", "test": "Inhibition of recombinant human N-terminal His6-tagged KDR (790 to end residues) expressed in baculovirus infected Sf21 insect cells at 1 uM using MBP as substrate in presence of [gamma-33P]-ATP or [gamma-32P]-ATP relative to control"}, "Cytochrome P450 2C19": {"molecular_target": "Cytochrome P450 2C19 (Homo sapiens, UniProt P33261)", "sequence (P33261 whole entry)": "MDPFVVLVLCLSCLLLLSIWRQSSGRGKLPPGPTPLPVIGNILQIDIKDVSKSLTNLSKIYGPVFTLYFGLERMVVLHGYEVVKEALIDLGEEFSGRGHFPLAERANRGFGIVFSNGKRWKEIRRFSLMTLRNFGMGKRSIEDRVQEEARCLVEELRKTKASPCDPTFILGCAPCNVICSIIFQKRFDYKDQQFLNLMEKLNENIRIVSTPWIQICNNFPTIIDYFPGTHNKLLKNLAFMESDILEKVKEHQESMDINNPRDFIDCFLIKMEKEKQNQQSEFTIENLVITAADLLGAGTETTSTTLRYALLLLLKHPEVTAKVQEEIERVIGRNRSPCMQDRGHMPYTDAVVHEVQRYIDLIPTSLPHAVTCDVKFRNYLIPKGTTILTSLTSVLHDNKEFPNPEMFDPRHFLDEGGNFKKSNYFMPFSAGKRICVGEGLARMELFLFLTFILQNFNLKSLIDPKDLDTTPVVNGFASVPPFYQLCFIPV", "test": "Inhibition of CYP2C19 in human liver microsomes by LC-MS/MS analysis", "format": "ADME", "outline": "as §1"}, "[20]": {"molecular_target": "Discoidin domain-containing receptor 2 (Homo sapiens) (UniProt Q16832)", "sequence (Q16832 whole entry, the tested form may be a part)": "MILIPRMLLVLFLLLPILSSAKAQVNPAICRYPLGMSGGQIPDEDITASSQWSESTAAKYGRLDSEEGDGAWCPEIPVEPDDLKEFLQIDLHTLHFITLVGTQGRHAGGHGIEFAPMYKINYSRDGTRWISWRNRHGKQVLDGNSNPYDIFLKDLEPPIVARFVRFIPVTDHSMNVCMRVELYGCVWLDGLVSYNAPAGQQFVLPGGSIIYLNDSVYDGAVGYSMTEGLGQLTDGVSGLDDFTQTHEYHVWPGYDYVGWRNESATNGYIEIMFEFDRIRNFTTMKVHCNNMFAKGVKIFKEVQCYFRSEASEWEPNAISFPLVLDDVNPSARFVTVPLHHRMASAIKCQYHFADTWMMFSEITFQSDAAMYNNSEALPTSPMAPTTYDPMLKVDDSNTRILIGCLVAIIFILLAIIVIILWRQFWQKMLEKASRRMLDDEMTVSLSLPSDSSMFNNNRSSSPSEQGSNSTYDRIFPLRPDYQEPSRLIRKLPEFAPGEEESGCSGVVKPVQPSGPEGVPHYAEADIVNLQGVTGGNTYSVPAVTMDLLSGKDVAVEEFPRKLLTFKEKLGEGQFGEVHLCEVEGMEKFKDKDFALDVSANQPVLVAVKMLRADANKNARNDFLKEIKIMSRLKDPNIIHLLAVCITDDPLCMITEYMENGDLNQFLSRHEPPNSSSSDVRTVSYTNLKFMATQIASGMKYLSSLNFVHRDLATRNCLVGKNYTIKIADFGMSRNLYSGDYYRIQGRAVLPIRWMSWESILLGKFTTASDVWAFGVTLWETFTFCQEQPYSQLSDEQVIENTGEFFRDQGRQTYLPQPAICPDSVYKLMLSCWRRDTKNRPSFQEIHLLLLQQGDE", "test": "Inhibition of recombinant human N-terminal His6-tagged DDR2 (467 to end residues) expressed in baculovirus infected Sf21 insect cells at 1 uM using Axltide as substrate in presence of [gamma-33P]-ATP or [gamma-32P]-ATP relative to control"}, "Cytochrome P450 2C9": {"molecular_target": "Cytochrome P450 2C9 (Homo sapiens, UniProt P11712)", "sequence (P11712 whole entry)": "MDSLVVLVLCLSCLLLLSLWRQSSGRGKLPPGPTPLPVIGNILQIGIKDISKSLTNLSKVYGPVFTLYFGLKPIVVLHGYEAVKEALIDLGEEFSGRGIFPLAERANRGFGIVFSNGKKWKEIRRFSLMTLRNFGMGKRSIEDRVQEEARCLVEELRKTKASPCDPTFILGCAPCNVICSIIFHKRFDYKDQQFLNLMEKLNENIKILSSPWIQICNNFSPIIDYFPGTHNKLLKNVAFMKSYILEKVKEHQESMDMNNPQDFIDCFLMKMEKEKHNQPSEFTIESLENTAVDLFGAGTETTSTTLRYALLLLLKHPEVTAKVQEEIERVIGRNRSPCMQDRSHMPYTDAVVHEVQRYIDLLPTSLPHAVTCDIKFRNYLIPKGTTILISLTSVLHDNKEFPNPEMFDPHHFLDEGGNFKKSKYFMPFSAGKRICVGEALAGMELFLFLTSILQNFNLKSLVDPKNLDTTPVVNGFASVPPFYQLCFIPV", "test": "Inhibition of CYP2C9 in human liver microsomes by LC-MS/MS analysis", "format": "ADME", "outline": "as §1"}, "[21]": {"molecular_target": "Tyrosine-protein kinase receptor UFO (Homo sapiens) (UniProt P30530)", "test": "Inhibition of recombinant human N-terminal His6-tagged Axl (473 to end residues) expressed in baculovirus infected Sf21 insect cells at 1 uM using Axltide as substrate in presence of [gamma-33P]-ATP or [gamma-32P]-ATP relative to control"}, "MDA-MB-231 [22]": {"test_system": "MDA-MB-231", "test": "Inhibition of paclitaxel-induced FMS expression in human MDA-MB-231 cells by Western blot analysis", "format": "functional, cell-based"}, "MDA-MB-231 [23]": {"test_system": "MDA-MB-231", "test": "Synergistic growth inhibition of human MDA-MB-231 cells assessed as combination index at 5 uM after 24 hrs in presence of paclitaxel by MTS assay", "format": "functional", "outline": "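MDA-MB-231 human breast adenocarcinoma cells were treated with the test agent, paclitaxel, or both together, and cell growth inhibition was measured. Synergy was expressed as a combination index (CI) calculated from the growth-inhibition data.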"}, "[24]": {"molecular_target": "Tyrosine-protein kinase JAK3 (Homo sapiens) (UniProt P52333)", "test": "Inhibition of recombinant human N-terminal His6-tagged JAK3 (781 to end residues) expressed in baculovirus infected Sf21 insect cells at 1 uM using JAK3tide as substrate in presence of [gamma-33P]-ATP or [gamma-32P]-ATP relative to control"}}}
{"smiles": "Cc1cccc(Cn2nc(C)c3c(NC(=O)c4csc5c(N)ncnc45)cccc32)n1", "values": [{"measurement": "Tmax", "setting": "[1]", "result": 2, "unit": "h"}, {"measurement": "Cmax", "setting": "[2]", "result": 0.9, "unit": "µg/mL"}, {"measurement": "IC50", "setting": "Cytochrome P450 3A4", "result": "> 20", "unit": "µM"}, {"measurement": "inhibition", "setting": "[3]", "result": "> 60", "unit": "%"}, {"measurement": "inhibition of growth at 5 µM", "setting": "MDA-MB-231 [4]", "result": 20, "unit": "%"}, {"measurement": "GI50", "setting": "NFS-60", "result": 0.08, "unit": "µM"}, {"measurement": "bioavailability", "setting": "[5]", "result": 36, "unit": "%"}, {"measurement": "half-life", "setting": "[6]", "result": 1.6, "unit": "h"}, {"measurement": "IC50", "setting": "[7]", "result": 0.002, "unit": "µM"}, {"measurement": "IC50", "setting": "Cytochrome P450 1A2", "result": "> 20", "unit": "µM"}, {"measurement": "IC50", "setting": "[8]", "result": 0.258, "unit": "µM"}, {"measurement": "Activity", "setting": "MDA-MB-231 [9]", "result": 67, "unit": "%"}, {"measurement": "Cmax", "setting": "[10]", "result": 2.55, "unit": "µg/mL"}, {"measurement": "Activity", "setting": "MDA-MB-231 [11]", "result": "Dose-dependent effect"}, {"measurement": "CL/F", "setting": "[12]", "result": 2, "unit": "L/h/kg"}, {"measurement": "inhibition", "setting": "[13]", "result": 4, "unit": "%"}, {"measurement": "Vd", "setting": "[14]", "result": 7.5, "unit": "L/kg"}, {"measurement": "inhibition", "setting": "[15]", "result": 56, "unit": "%"}, {"measurement": "Vd", "setting": "[16]", "result": 2, "unit": "L/kg"}, {"measurement": "inhibition", "setting": "[17]", "result": -3, "unit": "%"}, {"measurement": "inhibition", "setting": "[18]", "result": -10, "unit": "%"}, {"measurement": "inhibition", "setting": "[19]", "result": "> 60", "unit": "%"}, {"measurement": "IC50", "setting": "Cytochrome P450 2C19", "result": "> 20", "unit": "µM"}, {"measurement": "inhibition", "setting": "[20]", "result": "> 60", "unit": "%"}, {"measurement": "IC50", "setting": "Cytochrome P450 2C9", "result": "> 20", "unit": "µM"}, {"measurement": "inhibition", "setting": "[21]", "result": 12, "unit": "%"}, {"measurement": "inhibition", "setting": "MDA-MB-231 [22]", "result": "Dose-dependent effect"}, {"measurement": "CI", "setting": "MDA-MB-231 [23]", "result": "<0.1"}, {"measurement": "inhibition", "setting": "[24]", "result": 6, "unit": "%"}]}
